Measurements as given in ChEMBL document CHEMBL3745692, “Novel iodoacetamido benzoheterocyclic derivatives with potent antileukemic activity are inhibitors of STAT5 phosphorylation” (Eur J Med Chem, 2016).

Experiments:
[1] = test system: K562; test: Induction of apoptosis in human K562 cells after 48 hrs by annexinV and propidium iodide staining based flow cytometry; type: functional, cell-based; conditions: K562, 48 h
In short: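 After 48 h drug exposure, 1×10^6 cells were washed in PBS and spun at 200×g for 5 min. They were stained with FITC-annexin V plus propidium iodide for 15 min at 20 °C and annexin V-positive cells counted by flow cytometry. Apoptosis was also scored morphologically with acridine orange/ethidium bromide, counting at least 300 cells. AC50 is the concentration inducing apoptosis in 50% of cells; mean ± SE from two to three experiments.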

[2] = test system: K562; test: Antiproliferative activity against human K562 cells after 48 hrs by trypan blue dye exclusion assay; type: functional, cell-based; conditions: K562, 48 h
[3] = test system: K562; test: Cell cycle arrest in human K562 cells assessed as accumulation at G1 phase at 2 uM for 24 hrs by propidium iodide staining based flow cytometry (reference value: 39.27%); type: functional
In short: (§1)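 K562 cells were exposed to compound for 24 h. They were then washed in ice-cold PBS and resuspended at 1×10^6/mL in a hypotonic solution of propidium iodide 50 µg/mL in 0.1% sodium citrate with 0.03% NP-40. After 30 min, DNA content was read by flow cytometry as single-parameter histograms and cell cycle phase distribution (%) was modelled.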

[4] = target: T1, Signal transducer and activator of transcription 5A (Homo sapiens) (UniProt P42229); test: Inhibition of STAT5 phosphorylation in human K562 cells at 2 uM after 24 hrs by flow cytometry (reference value: 315.56); type: cell-based
T1 sequence (whole entry): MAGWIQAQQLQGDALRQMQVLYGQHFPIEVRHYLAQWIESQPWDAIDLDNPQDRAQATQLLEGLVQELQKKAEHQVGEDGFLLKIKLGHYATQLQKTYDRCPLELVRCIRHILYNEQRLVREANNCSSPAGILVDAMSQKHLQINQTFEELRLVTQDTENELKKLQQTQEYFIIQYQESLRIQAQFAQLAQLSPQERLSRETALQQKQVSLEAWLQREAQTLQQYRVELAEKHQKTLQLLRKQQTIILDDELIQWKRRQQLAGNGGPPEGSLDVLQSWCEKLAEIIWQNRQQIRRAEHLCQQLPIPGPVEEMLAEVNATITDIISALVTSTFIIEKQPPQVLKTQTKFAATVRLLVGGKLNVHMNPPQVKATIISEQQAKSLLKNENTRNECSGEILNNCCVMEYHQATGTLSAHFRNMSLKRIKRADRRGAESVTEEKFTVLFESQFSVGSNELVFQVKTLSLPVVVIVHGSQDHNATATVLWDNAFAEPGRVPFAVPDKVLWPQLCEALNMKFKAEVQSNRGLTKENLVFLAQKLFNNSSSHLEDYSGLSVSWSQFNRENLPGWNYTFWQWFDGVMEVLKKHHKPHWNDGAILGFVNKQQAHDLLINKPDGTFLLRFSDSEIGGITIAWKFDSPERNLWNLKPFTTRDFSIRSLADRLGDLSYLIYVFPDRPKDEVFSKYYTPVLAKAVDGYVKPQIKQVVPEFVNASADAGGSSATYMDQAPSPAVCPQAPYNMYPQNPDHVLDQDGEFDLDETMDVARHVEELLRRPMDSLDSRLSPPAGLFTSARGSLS
In short: (§2)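 After 24 h exposure, about 1×10^6 K562 cells were PBS-washed and fixed/permeabilised for 20 min at 4 °C. They were then stained for 30 min at 4 °C with PE-conjugated anti-pSTAT5 monoclonal antibody, with an isotype antibody as control. Median fluorescence was read by flow cytometry and compared with untreated cells stained for pSTAT5.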

[5] = species: Bos taurus; test: Inhibition of [3H]colchicine binding to bovine tubulin at 5 uM by DEAE-cellulose filter method
In short: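 Reaction mixtures contained 1 µM tubulin, 5 µM [3H]colchicine and 5 µM test compound. Result is given as % inhibition of colchicine binding ± SD.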

[6] = target: Tubulin (Bos taurus, UniProt Q6B856+Q862L2+Q862F3); test: Inhibition of bovine brain tubulin polymerization by spectrophotometry
In short: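 Bovine brain tubulin (10 µM) was pre-incubated with varying compound concentrations in glutamate buffer at 30 °C, then cooled to 0 °C. GTP was added ([…] final) and the mixture warmed to 30 °C. Assembly was followed by turbidity at 350 nm.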

[7] = test system: K562; test: Cell cycle arrest in human K562 cells assessed as accumulation at S-phase at 2 uM for 24 hrs by propidium iodide staining based flow cytometry (reference value: 47.84%); type: functional; in short: as §1
[8] = test system: K562; test: Cell cycle arrest in human K562 cells assessed as accumulation at G2M-phase at 2 uM for 24 hrs by propidium iodide staining based flow cytometry (reference value: 12.89%); type: functional; in short: as §1
[9] = test system: K562; test: Cell cycle arrest in human K562 cells assessed as accumulation at S-phase at 3 uM for 24 hrs by propidium iodide staining based flow cytometry (reference value: 47.84%); type: functional
In short: (§3)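 K562 cells in RPMI 1640 with 10% FCS, penicillin/streptomycin and L-glutamine, 5% CO2, 37 °C; exposed 24 h. Cells washed in ice-cold PBS, resuspended at 1×10^6/mL in hypotonic solution of propidium iodide 50 µg/mL in 0.1% sodium citrate plus 0.03% nonidet P-40 for 30 min. DNA content read as single-parameter flow cytometry histograms; phase distribution modelled.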

[10] = test system: K562; test: Cell cycle arrest in human K562 cells assessed as accumulation at G1 phase at 3 uM for 24 hrs by propidium iodide staining based flow cytometry (reference value: 39.27%); type: functional; in short: as §3
[11] = target: T1, Signal transducer and activator of transcription 5A (Homo sapiens); test: Inhibition of STAT5 phosphorylation in human K562 cells at 3 uM after 24 hrs by flow cytometry (reference value: 315.56); type: cell-based; in short: as §2
[12] = target: T1, Signal transducer and activator of transcription 5A (Homo sapiens); test: Inhibition of STAT5 phosphorylation in human K562 cells at 3 uM after 24 hrs by flow cytometry relative to control; type: cell-based; in short: as §2
[13] = test system: K562; test: Cell cycle arrest in human K562 cells assessed as accumulation at G2M-phase at 3 uM for 24 hrs by propidium iodide staining based flow cytometry (reference value: 12.89%); type: functional; in short: as §3
[14] = target: T1, Signal transducer and activator of transcription 5A (Homo sapiens); test: Inhibition of STAT5 phosphorylation in human K562 cells at 2 uM after 24 hrs by flow cytometry relative to control; type: cell-based
In short: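 K562 cells were exposed for 24 h. About 1×10^6 cells were fixed and permeabilized for 20 min at 4 °C, then stained for 30 min at 4 °C with PE-conjugated anti-pSTAT5 monoclonal antibody; an isotype IgG1 antibody served as the background control. Median fluorescence was read by flow cytometry and compared with untreated cells stained for pSTAT5.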

[15] = target: T1, Signal transducer and activator of transcription 5A (Homo sapiens); test: Inhibition of STAT5 phosphorylation in human K562 cells at 0.75 uM after 24 hrs by flow cytometry (reference value: 315.56); type: cell-based; in short: as §2
[16] = test system: K562; test: Cell cycle arrest in human K562 cells assessed as accumulation at G2M-phase at 0.75 uM for 24 hrs by propidium iodide staining based flow cytometry (reference value: 12.89%); type: functional; in short: as §1
[17] = test system: K562; test: Cell cycle arrest in human K562 cells assessed as accumulation at S-phase at 0.75 uM for 24 hrs by propidium iodide staining based flow cytometry (reference value: 47.84%); type: functional; in short: as §1
[18] = test system: K562; test: Cell cycle arrest in human K562 cells assessed as accumulation at G1 phase at 0.75 uM for 24 hrs by propidium iodide staining based flow cytometry (reference value: 39.27%); type: functional; in short: as §1

Compound: COc1ccc(C(=O)c2oc3ccccc3c2NC(=O)CI)cc1
- AC50 [1]: 6800 nM
- IC50 [2]: 2900 nM

Compound: COc1cc(C(=O)c2c(NC(=O)CI)c3cccc(OC)c3n2C)cc(OC)c1OC
- AC50 [1]: 4600 nM
- Activity [3]: 77.64%
- Flu intensity [4]: 58.2
- inhibition [5]: 38%
- IC50 [6]: 2000 nM
- Activity [7]: 19.55%
- IC50 [2]: 800 nM
- Activity [8]: 2.81%

Compound: COc1ccc2c(NC(=O)CI)c(C(=O)c3cc(OC)c(OC)c(OC)c3)oc2c1
- AC50 [1]: 450 nM
- inhibition [5]: 54%
- IC50 [6]: 1800 nM
- IC50 [2]: 120 nM

Compound: COc1cc(C(=O)c2[nH]c3ccccc3c2NC(=O)CI)cc(OC)c1OC
- AC50 [1]: 2400 nM
- Activity [9]: 57.79%
- Activity [10]: 31.82%
- Flu intensity [11]: 222
- IC50 [2]: 500 nM
- inhibition [12]: 30%
- Activity [13]: 9.39%

Compound: COc1cc(C(=O)c2cc3ccc(NC(=O)CI)cc3o2)cc(OC)c1OC
- AC50 [1]: 2900 nM
- Activity [9]: 51.3%
- Activity [10]: 37.06%
- Flu intensity [11]: 289
- IC50 [2]: 600 nM
- Activity [13]: 11.1%

Compound: COc1cc(C(=O)c2cc3cccc(NC(=O)CI)c3o2)cc(OC)c1OC
- AC50 [1]: > 50000 nM
- IC50 [2]: > 50000 nM

Compound: COc1cc(C(=O)c2c(NC(=O)CI)c3ccccc3n2C)cc(OC)c1OC
- AC50 [1]: 8200 nM
- IC50 [2]: 4300 nM

Compound: COc1cc2oc(C(=O)c3cc(OC)c(OC)c(OC)c3)cc2cc1NC(=O)CI
- inhibition [14]: 29%
- AC50 [1]: 2000 nM
- Activity [3]: 43.33%
- Flu intensity [4]: 225
- Activity [7]: 52.26%
- IC50 [2]: 400 nM
- Activity [8]: 4.41%

Compound: Cc1ccc(NC(=O)c2ccc(CN3CCN(C)CC3)cc2)cc1Nc1nccc(-c2cccnc2)n1 [IMATINIB]
- AC50 [1]: 680 nM

Compound: COc1cc(C(=O)c2cc3cc(NC(=O)CI)cc(OC)c3o2)cc(OC)c1OC
- Flu intensity [15]: 316
- Activity [16]: 8.02%
- AC50 [1]: 2200 nM
- Activity [17]: 57.32%
- IC50 [2]: 400 nM
- Activity [18]: 34.66%

Compound: COc1cc(C(=O)c2oc3ccc(NC(=O)CI)cc3c2C)cc(OC)c1OC
- AC50 [1]: 26800 nM
- IC50 [2]: 18000 nM

Compound: COc1cc(C(=O)c2oc3c(OC)cccc3c2NC(=O)CI)cc(OC)c1OC
- AC50 [1]: 24000 nM
- IC50 [2]: 14000 nM

Compound: COc1cc(C(=O)c2cc3cc(NC(=O)CI)ccc3o2)cc(OC)c1OC
- inhibition [14]: 19%
- AC50 [1]: 2900 nM
- Activity [3]: 39.48%
- Flu intensity [4]: 255
- Activity [7]: 53.52%
- IC50 [2]: 600 nM
- Activity [8]: 7%

Compound: COc1cc(C(=O)c2sc3cc(C)ccc3c2NC(=O)CI)cc(OC)c1OC
- AC50 [1]: 4700 nM
- Activity [9]: 27.66%
- Activity [10]: 41.47%
- Flu intensity [11]: 200
- IC50 [2]: 1000 nM
- Activity [13]: 30.87%

Compound: COc1ccc2oc(C(=O)c3cc(OC)c(OC)c(OC)c3)c(NC(=O)CI)c2c1
- AC50 [1]: 7800 nM
- IC50 [2]: 3200 nM

Compound: COc1cc(C(=O)c2cc3cc(NC(=O)CI)ccc3s2)cc(OC)c1OC
- AC50 [1]: 4200 nM
- Activity [3]: 32.96%
- Flu intensity [4]: 279
- Activity [7]: 54.92%
- IC50 [2]: 800 nM
- Activity [8]: 12.12%

Compound: COc1ccc(C(=O)c2oc3ccccc3c2NC(=O)CI)cc1OC
- AC50 [1]: 48000 nM
- IC50 [2]: 22000 nM

Compound: COc1cc(C(=O)c2oc3ccccc3c2NC(=O)CI)cc(OC)c1OC
- AC50 [1]: 6500 nM
- Activity [9]: 20.98%
- IC50 [6]: > 20000 nM
- Activity [10]: 75.37%
- Flu intensity [11]: 98.3
- IC50 [2]: 900 nM
- Activity [13]: 3.65%

Compound: COc1cc(C(=O)c2cc3c(NC(=O)CI)cccc3o2)cc(OC)c1OC
- AC50 [1]: 4500 nM
- Activity [3]: 33.67%
- Flu intensity [4]: 272
- Activity [7]: 53.09%
- IC50 [2]: 800 nM
- Activity [8]: 16.24%

Compound: COc1cc(C(=O)c2cc3cc(NC(=O)CI)cc(OC)c3s2)cc(OC)c1OC
- AC50 [1]: 3700 nM
- Activity [3]: 19.94%
- Flu intensity [4]: 201
- Activity [7]: 33.7%
- IC50 [2]: 780 nM
- Activity [8]: 45.36%

Compound: COc1cc(C(=O)c2sc3ccccc3c2NC(=O)CI)cc(OC)c1OC
- AC50 [1]: 28000 nM
- IC50 [2]: 18000 nM
